Experiments:
Lipopolysaccharide (LPS) [1] = assay: Effective dose required for binding to lipopolysaccharide using Fluorescence Displacement Assay; Range is ~1-2 uM
Procedure, shortened: (§1)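 BODIPY-TR-cadaverine displacement from LPS. Compounds from 5 mM DMSO stocks were serially diluted two-fold in 50 mM Tris pH 7.4 down to 0.596 nM final. An LPS/probe mixture was added and end-point fluorescence was read at 620 nm; probe de-quenching reports binding. ED50 was computed from displacement curves, with polymyxin B as the reference on every plate.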

Lipopolysaccharide (LPS) [2] = assay: Effective dose required for binding to lipopolysaccharide using Fluorescence Displacement Assay; procedure, shortened: as §1
[3] = In vitro inhibitory concentration required to inhibit LPS-induced nitric oxide production in J774A.1 cells; format: functional, cell-based; details: Mus musculus, J774.A1
Procedure, shortened: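 Murine J774A.1 macrophages were plated at ~10^5/ml and stimulated with 10 ng/ml LPS. Serially diluted compounds were added at the same time, with polymyxin B as reference, and cells were incubated for 16 h. Nitrite in the supernatant was measured by Griess reaction (15 min, room temperature, dark; A535) against a sodium nitrite standard curve. IC50 was taken from dose-response. Viability was checked in parallel by XTT.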

Homo sapiens = species on record: Homo sapiens; assay: Inhibitory concentration required to inhibit LPS-induced TNF-alpha production in ex vivo human whole blood assay; format: functional, organism-based
Procedure, shortened: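 Fresh EDTA-anticoagulated whole blood from healthy volunteers was mixed with an equal volume of 20 ng/ml E. coli O111:B4 LPS plus graded compound concentrations diluted in saline and incubated for 4 h. TNF-α was quantified by a multiplexed flow-cytometric cytokine bead array against recombinant cytokine standards. IC50 was derived from dose-response.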

Mus musculus [4] = assay: Protection of LPS-induced lethality in mice was determined after administration of 0 ug and activity expressed as dead/total (5/5); format: functional
Mus musculus [5] = assay: Protection of LPS-induced lethality in mice was determined after administration of 500 ug and activity expressed as dead/total (4/5); format: functional
Mus musculus [6] = assay: Protection of LPS-induced lethality in mice was determined after administration of 100 ug and activity expressed as dead/total (2/5); format: functional
Mus musculus [7] = assay: Protection of LPS-induced lethality in mice was determined after administration of 200 ug and activity expressed as dead/total (1/5); format: functional
Mus musculus [8] = assay: Protection of LPS-induced lethality in mice was determined after administration of 50 ug and activity expressed as dead/total (4/5); format: functional
Mus musculus [9] = assay: Protection of LPS-induced lethality in mice was determined after administration of 100 ug and activity expressed as dead/total (4/5); format: functional
Mus musculus [10] = assay: Protection of LPS-induced lethality in mice was determined after administration of 50 ug and activity expressed as dead/total (5/5); format: functional
Mus musculus [11] = assay: Protection of LPS-induced lethality in mice was determined after administration of 10 ug and activity expressed as dead/total (5/5); format: functional
Mus musculus [12] = assay: Protection of LPS-induced lethality in mice sensitized by D-galactosamine was determined after 200 ug administered ip at -2 hour and activity expressed as dead/total (0/5); format: functional
Lipopolysaccharide (LPS) [13] = assay: Dissociation constant against lipopolysaccharide
Procedure, shortened: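 Isothermal titration calorimetry at 37 °C in 50 mM Tris pH 7.4, ligand and LPS in the same buffer. E. coli O111:B4 LPS was titrated in 35 injections at 360 s intervals into the cell holding the acylhomospermine, with stirring at 310 rpm. Controls injected LPS into buffer. KD was obtained from fitting the binding isotherm.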

Mus musculus [14] = assay: Protection of LPS-induced lethality in mice sensitized by D-galactosamine was determined after 200 ug administered ip at 2 hour and activity expressed as dead/total (4/5); format: functional
Mus musculus [15] = assay: Protection of LPS-induced lethality in mice was determined after administration of 100 ug and activity expressed as dead/total (0/5); format: functional
Mus musculus [16] = assay: Protection of LPS-induced lethality in mice sensitized by D-galactosamine was determined after 200 ug administered ip at 0 hour and activity expressed as dead/total (0/5); format: functional
Mus musculus [17] = assay: Protection of LPS-induced lethality in mice sensitized by D-galactosamine was determined after 200 ug administered ip at -6 hour and activity expressed as dead/total (1/5); format: functional
Mus musculus [18] = assay: Protection of LPS-induced lethality in mice sensitized by D-galactosamine was determined after 200 ug administered ip at -4 hour and activity expressed as dead/total (1/5); format: functional
Mus musculus [19] = assay: Protection of LPS-induced lethality in mice was determined after administration of 50 ug and activity expressed as dead/total (2/5); format: functional
Mus musculus [20] = assay: Protection of LPS-induced lethality in mice sensitized by D-galactosamine was determined after 200 ug administered ip at 1 hour and activity expressed as dead/total (5/5); format: functional
Mus musculus [21] = assay: Protection of LPS-induced lethality in mice was determined after administration of 200 ug and activity expressed as dead/total (0/5); format: functional

## CCCCCCCCCC(=O)NCCCN(CCCN(CCCCN(CCCNC(=O)OC(C)(C)C)C(=O)OC(C)(C)C)C(=O)OC(C)(C)C)C(=O)OC(C)(C)C
Lipopolysaccharide (LPS) [1]
  ED50: < 2 µM

## CC(=O)NCCCNCCCNCCCCNCCCN
Lipopolysaccharide (LPS) [2]
  ED50: 107 µM
[3]
  IC50: 171 µM
Homo sapiens
  IC50: 36.6 µM

## CCCCCCCCCCCCCCC(=O)NCCCN(CCCN(CCCCN(CCCNC(=O)OC(C)(C)C)C(=O)OC(C)(C)C)C(=O)OC(C)(C)C)C(=O)OC(C)(C)C
Lipopolysaccharide (LPS) [1]
  ED50: < 2 µM

## CCCCCCCCC(=O)NCCCNCCCNCCCCNCCCN
Lipopolysaccharide (LPS) [2]
  ED50: 0.92 µM
[3]
  IC50: 52.5 µM
Homo sapiens
  IC50: 31.1 µM

## CCCCCCCCCCCCCCCCC(=O)NCCCN(CCCN(CCCCN(CCCNC(=O)OC(C)(C)C)C(=O)OC(C)(C)C)C(=O)OC(C)(C)C)C(=O)OC(C)(C)C
Lipopolysaccharide (LPS) [1]
  ED50: < 2 µM

## CCCCCCCCCCCC(=O)NCCCNCCCNCCCCNCCCNCCCNC(=O)CCCCCCCCCCC
Mus musculus [4]
  Dead: 5
Mus musculus [5]
  Dead: 4
Lipopolysaccharide (LPS) [2]
  ED50: 6.87 µM
Mus musculus [6]
  Dead: 2
[3]
  IC50: 1.44 µM
Mus musculus [7]
  Dead: 1
Mus musculus [8]
  Dead: 4
Homo sapiens
  IC50: 9.19 µM

## CCCCCCCCC(=O)NCCCN(CCCN(CCCCN(CCCNC(=O)OC(C)(C)C)C(=O)OC(C)(C)C)C(=O)OC(C)(C)C)C(=O)OC(C)(C)C
Lipopolysaccharide (LPS) [1]
  ED50: < 2 µM

## CCCCCCCCCCCCCCCCC(=O)NCCCNCCCNCCCCNCCCNCCCNC(=O)CCCCCCCCCCCCCCCC
Lipopolysaccharide (LPS) [2]
  ED50: 52.5 µM
[3]
  IC50: 14.2 µM
Homo sapiens
  IC50: 37.1 µM

## CCCCCCCCCCCCCCCCCCC(=O)NCCCNCCCNCCCCNCCCN
Lipopolysaccharide (LPS) [2]
  ED50: 2.44 µM
[3]
  IC50: 4.35 µM
Homo sapiens
  IC50: 2.31 µM

## CCCCCCCCC(=O)NCCCNCCCNCCCCNCCCNCCCNC(=O)CCCCCCCC
Mus musculus [9]
  Dead: 4
Mus musculus [4]
  Dead: 5
Lipopolysaccharide (LPS) [2]
  ED50: 0.33 µM
[3]
  IC50: 2.05 µM
Mus musculus [10]
  Dead: 5
Mus musculus [7]
  Dead: 1
Homo sapiens
  IC50: 4.88 µM
Mus musculus [11]
  Dead: 5

## CC(C)(C)OC(=O)NCCCN(CCCCN(CCCN(CCCN)C(=O)OC(C)(C)C)C(=O)OC(C)(C)C)C(=O)OC(C)(C)C
Lipopolysaccharide (LPS) [1]
  ED50: < 2 µM

## CC(=O)NCCCN(CCCN(CCCCN(CCCNC(=O)OC(C)(C)C)C(=O)OC(C)(C)C)C(=O)OC(C)(C)C)C(=O)OC(C)(C)C
Lipopolysaccharide (LPS) [1]
  ED50: < 2 µM

## CCCCCCCCCCCCCCCCCCC(=O)NCCCN(CCCN(CCCCN(CCCNC(=O)OC(C)(C)C)C(=O)OC(C)(C)C)C(=O)OC(C)(C)C)C(=O)OC(C)(C)C
Lipopolysaccharide (LPS) [1]
  ED50: < 2 µM

## CCCCCCCCCCCCCCC(=O)NCCCNCCCNCCCCNCCCN
Lipopolysaccharide (LPS) [2]
  ED50: 1.35 µM
[3]
  IC50: 3.69 µM
Homo sapiens
  IC50: 2.27 µM

## CCCCCCCCCCCCCCCCCCC(=O)NCCCNCCCNCCCCNCCCNCCCNC(=O)CCCCCCCCCCCCCCCCCC
Lipopolysaccharide (LPS) [2]
  ED50: 66.7 µM
[3]
  IC50: 13.9 µM
Homo sapiens
  IC50: 120 µM

## NCCCNCCCCNCCCN
Lipopolysaccharide (LPS) [1]
  ED50: < 2 µM

## CCCCCCCCCC(=O)NCCCNCCCNCCCCNCCCN
Lipopolysaccharide (LPS) [2]
  ED50: 1.08 µM
[3]
  IC50: 23.5 µM
Homo sapiens
  IC50: 16.5 µM

## CCCCCCCCCCCCCCC(=O)NCCCNCCCNCCCCNCCCNCCCNC(=O)CCCCCCCCCCCCCC
Lipopolysaccharide (LPS) [2]
  ED50: 8.67 µM
[3]
  IC50: 10.1 µM
Homo sapiens
  IC50: 63.1 µM

## POLYMYXIN B
Lipopolysaccharide (LPS) [2]
  ED50: 1.2 µM

## CCCCCCCCCCCCCCCCC(=O)NCCCNCCCNCCCCNCCCN
Mus musculus [12]
  Dead: 0
Mus musculus [4]
  Dead: 5
Lipopolysaccharide (LPS) [13]
  Kd: 1210 nM
Mus musculus [14]
  Dead: 4
Lipopolysaccharide (LPS) [2]
  ED50: 1.37 µM
Mus musculus [15]
  Dead: 0
Mus musculus [16]
  Dead: 0
[3]
  IC50: 4.22 µM
Mus musculus [17]
  Dead: 1
Mus musculus [18]
  Dead: 1
Mus musculus [19]
  Dead: 2
Mus musculus [20]
  Dead: 5
Homo sapiens
  IC50: 1.91 µM
Mus musculus [21]
  Dead: 0
Mus musculus [11]
  Dead: 5

## CCCCCCCCCC(=O)NCCCNCCCNCCCCNCCCNCCCNC(=O)CCCCCCCCC
Lipopolysaccharide (LPS) [2]
  ED50: 0.76 µM
[3]
  IC50: 1.47 µM
Homo sapiens
  IC50: 10 µM

Reference: ChEMBL document CHEMBL1145213, “Lipopolysaccharide sequestrants: structural correlates of activity and toxicity in novel acylhomospermines” (J Med Chem, 2005)
